The test system of series [1] is SH-SY5Y. As to the kind of experiment: Toxicity in retinoic acid-differentiated human SH-SY5Y cells assessed as effect on cell morphology at 10 uM after 24 hrs by trypan blue exclusion method. It is filed as cell-based. The procedure, abridged:
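Retinoic acid-differentiated SH-SY5Y cells (10 μM RA, 7 days) were exposed to 10 μM drug or DMSO without Aβ for 24 h. Neurite morphology was examined by phase-contrast microscopy. Viability was counted by 0.04% trypan blue exclusion.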

For series [2], the system named is SH-SY5Y. Nature of the series: Neuroprotection against beta-amyloid peptide 1-42-induced toxicity in human SH-SY5Y cells assessed as lactate dehydrogenase release. It is filed as functional, cell-based. In short, it runs like this: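 Proliferating SH-SY5Y cells were grown in DMEM with 10% FBS at 37°C in 5% CO2, then seeded into 96-well plates. Drug or DMSO was given 2 h before 10 μM Aβ in serum-free DMEM for 48 h. LDH released into the cleared medium was read kinetically as NADH oxidation (50 mM phosphate pH 7.4, 1 mM pyruvate, 0.2 mM NADH; […], 5 min, 25°C). Aβ alone was set as 100% cell death. Mean ± S.E.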

Series [3] relates to SH-SY5Y. Nature of the series: Neuroprotection against beta-amyloid peptide 1-42-induced toxicity in retinoic acid-differentiated human SH-SY5Y cells assessed as lactate dehydrogenase release at 10 nM. It is filed as functional, cell-based. In short, it runs like this:
(§1)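 SH-SY5Y cells were differentiated for 7 days with 10 μM retinoic acid until they stopped proliferating and grew neurites. Drug was added 2 h before 10 μM Aβ in serum-free DMEM for 48 h. Released LDH was measured by NADH oxidation (pyruvate 1 mM, NADH 0.2 mM, pH 7.4; […] over 5 min at 25°C). Protection is expressed against Aβ alone, taken as 100% death.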

Series [4] concerns SH-SY5Y. Nature of the series: Neuroprotection against beta-amyloid peptide 1-42-induced toxicity in retinoic acid-differentiated human SH-SY5Y cells assessed as lactate dehydrogenase release. It is filed as functional, cell-based. The procedure, abridged: as §1
The subject of series [5] is SH-SY5Y. Nature of the series: Toxicity in human SH-SY5Y cells at 10 uM by trypan blue exclusion method. It is filed as cell-based.
Series [6] has as its system SH-SY5Y. As to the kind of experiment: Neuroprotection against beta-amyloid peptide 1-42-induced toxicity in retinoic acid-differentiated human SH-SY5Y cells assessed as lactate dehydrogenase release at 1 uM. It is filed as functional. In short, it runs like this: as §1

The results in this text go back to ChEMBL document CHEMBL1136850, “Neuroprotective activity and evaluation of Hsp90 inhibitors in an immortalized neuronal cell line” (Bioorg Med Chem, 2009).

Calls of active or inactive are those of the source. The calls are words filed in the database; no cut-off is given here.

The EC50 is the concentration needed to bring the measured effect to its halfway point.

As to `CO[C@@H]1[C@@H](O)[C@@H](O)[C@H](Oc2ccc3cc(NC(C)=O)c(=O)oc3c2)OC1(C)C`, the Activity entry with SH-SY5Y [1] is “Non-toxic”. Further, the EC50 with SH-SY5Y [2] was determined as 4.85 nM.
Take `CO[C@@H]1[C@@H](OC(N)=O)[C@@H](O)[C@H](Oc2ccc3c(O)c(NC(=O)c4ccc(O)c(CC=C(C)C)c4)c(=O)oc3c2C)OC1(C)C` [NOVOBIOCIN]: the Activity result in the series with SH-SY5Y [1] is on record as “Toxic”. Also, the result with SH-SY5Y [3] and in the series with SH-SY5Y [4] was Active. The EC50 in the series on SH-SY5Y [2] stood at 48.4 nM.
For the compound `O=C(O)/C=C/c1nn(Cc2ccc(Cl)cc2Cl)c2cc(C(F)(F)F)ccc12`, the outcome in the series with SH-SY5Y [4] was inactive.
For the compound `CC1=C(O)C(=O)C=C2C1=CC=C1[C@@]2(C)CC[C@@]2(C)[C@@H]3C[C@](C)(C(=O)O)CC[C@]3(C)CC[C@]12C` [CELASTROL], the EC50 in the series on SH-SY5Y [2] was determined as 37.6 nM.
Take `O=C(O[C@@H]1Cc2c(O)cc(O)cc2O[C@@H]1c1cc(O)c(O)c(O)c1)c1cc(O)c(O)c(O)c1` [EPIGALOCATECHIN GALLATE]: in the series with SH-SY5Y [2], the EC50 was found to be 39.9 nM.
`CO[C@@H]1[C@@H](O)[C@@H](O)[C@H](Oc2ccc3cc(NC(C)=O)c(=O)oc3c2C)OC1(C)C`: the Activity result is reported as “Non-toxic” in the series on SH-SY5Y [1] and 70% in the series with SH-SY5Y [6]. The AC50 result in the series on SH-SY5Y [5] is “Non-toxic”. The EC50 in the series on SH-SY5Y [2] was determined as 1.49 nM.
In the case of `CC(=O)O[C@@H]1C[C@H]2C(C)(C)C(=O)C=C[C@]2(C)[C@H]2CC[C@@]3(C)[C@H](c4ccoc4)OC(=O)[C@H]4O[C@]43[C@@]21C` [GEDUNIN], the EC50 in the series on SH-SY5Y [2] was found to be 39 nM.
Regarding `CO[C@@H]1[C@@H](O)[C@@H](O)[C@H](Oc2ccc3cc(NC(=O)CCCCCCC(=O)Nc4cc5ccc(O[C@@H]6OC(C)(C)[C@H](OC)[C@@H](O)[C@H]6O)c(C)c5oc4=O)c(=O)oc3c2C)OC1(C)C`, the Activity result in the series on SH-SY5Y [1] was “Non-toxic”. For the same compound, in the series with SH-SY5Y [5], the AC50 result is on record as “Non-toxic”. Also, the EC50 with SH-SY5Y [2] was found to be 4.48 nM.
As to `COC1=C2C[C@@H](C)C[C@H](OC)[C@H](O)[C@@H](C)/C=C(\C)[C@H](OC(N)=O)[C@@H](OC)/C=C\C=C(/C)C(=O)NC(=CC1=O)C2=O` [GELDANAMYCIN], in the series on SH-SY5Y [1], the Activity result was “Toxic”. In addition, the outcome with SH-SY5Y [3] was Active. Besides, in the series on SH-SY5Y [4], the outcome was inactive. Further, the EC50 with SH-SY5Y [2] was 42.7 nM.
